The target of data set [1] is T1, Glutamate NMDA receptor; Grin1/Grin2a (Rattus norvegicus) (UniProt P35439+Q00959). Nature of the data set: Negative allosteric modulation of rat GluN1a/GluN2A receptor expressed in Xenopus laevis oocytes assessed as suppression of 100 uM glutamate and 30 uM glycine induced-current at 30 uM by voltage clamp recording method. Type of data set: cell-based.
The target of data set [2] is T2, Ionotropic glutamate receptor NMDA 1/2D (Rattus norvegicus) (UniProt P35439+Q62645). As to the kind of experiment: Negative allosteric modulation of rat GluN1a/GluN2D receptor expressed in Xenopus laevis oocytes assessed as suppression of 100 uM glutamate and 30 uM glycine at 30 uM glycine induced-current by voltage clamp recording method. Type of data set: cell-based.

Data set [3] has as its target T3, Glutamate NMDA receptor; Grin1/Grin2b (Rattus norvegicus) (UniProt P35439+Q00960). As to the kind of experiment: Negative allosteric modulation of rat GluN1a/GluN2B receptor expressed in Xenopus laevis oocytes assessed as suppression of 100 uM glutamate and 30 uM glycine induced-current at 30 uM by voltage clamp recording method. Format: cell-based.
Data set [4] concerns the target T4, Glutamate NMDA receptor; Grin1/Grin2c (Rattus norvegicus) (UniProt P35439+Q00961). Nature of the data set: Negative allosteric modulation of rat GluN1a/GluN2C receptor expressed in Xenopus laevis oocytes assessed as suppression of 100 uM glutamate and 30 uM glycine at 30 uM glycine induced-current by voltage clamp recording method. Format: cell-based.
Data set [5] deals with T1, Glutamate NMDA receptor; Grin1/Grin2a (Rattus norvegicus). Nature of the data set: Negative allosteric modulation of rat GluN1a/GluN2A receptor expressed in Xenopus laevis oocytes assessed as suppression of 100 uM glutamate and 30 uM glycine induced-current at saturating compound level by voltage clamp recording method. Type of data set: cell-based. In short, it runs like this:
(§1)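 Rat GluN1-1a cRNA co-injected with GluN2A, 2B, 2C or 2D cRNA into Xenopus oocytes; expression 1–3 days at 16–19 °C. Two-electrode voltage clamp. Currents evoked by 100 µM glutamate plus 30 µM glycine, alone and then with rising inhibitor concentrations. […] 4–17 oocytes from ≥2 frogs.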

The target of data set [6] is T4, Glutamate NMDA receptor; Grin1/Grin2c (Rattus norvegicus). Nature of the data set: Negative allosteric modulation of rat GluN1a/GluN2C receptor expressed in Xenopus laevis oocytes assessed as suppression of 100 uM glutamate and 30 uM glycine induced-current at saturating compound level by voltage clamp recording method. Format: cell-based. Summed up: as §1
Data set [7] has as its target Glutamate NMDA receptor; Grin1/Grin2b (Rattus norvegicus, UniProt P35439+Q00960). Nature of the data set: Negative allosteric modulation of rat GluN1a/GluN2B receptor expressed in Xenopus laevis oocytes assessed as suppression of 100 uM glutamate and 30 uM glycine induced-current by voltage clamp recording method. Type of data set: cell-based. In short, it runs like this:
as §1

A short description of data set [8]: Solubility of compound in TEVC electrophysiological solution at 3.25 to 100 uM by nephelometric method. Type of data set: physicochemical. Summed up:
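Nephelometry measuring forward light scattering of each compound at 3.25–100 µM in TEVC recording solution. Maximum solubility taken as the intersection point of a linear segmental regression. Mean of n = 2 in quadruplicate.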

Data set [9] deals with Ionotropic glutamate receptor NMDA 1/2D (Rattus norvegicus, UniProt P35439+Q62645). As to the kind of experiment: Negative allosteric modulation of rat GluN1a/GluN2D receptor expressed in Xenopus laevis oocytes assessed as suppression of 100 uM glutamate and 30 uM glycine induced-current by voltage clamp recording method. Type of data set: cell-based. Summed up:
as §1

The target in data set [10] is T3, Glutamate NMDA receptor; Grin1/Grin2b (Rattus norvegicus). Nature of the data set: Negative allosteric modulation of rat GluN1a/GluN2B receptor expressed in Xenopus laevis oocytes assessed as suppression of 100 uM glutamate and 30 uM glycine induced-current at saturating compound level by voltage clamp recording method. Format: cell-based. Summed up:
as §1

Data set [11] has as its target Glutamate NMDA receptor; Grin1/Grin2c (Rattus norvegicus, UniProt P35439+Q00961). As to the kind of experiment: Negative allosteric modulation of rat GluN1a/GluN2C receptor expressed in Xenopus laevis oocytes assessed as suppression of 100 uM glutamate and 30 uM glycine induced-current by voltage clamp recording method. Type of data set: cell-based. In short, it runs like this: as §1

The target of data set [12] is T2, Ionotropic glutamate receptor NMDA 1/2D (Rattus norvegicus). Nature of the data set: Negative allosteric modulation of rat GluN1a/GluN2D receptor expressed in Xenopus laevis oocytes assessed as suppression of 100 uM glutamate and 30 uM glycine induced-current at saturating compound level by voltage clamp recording method. Format: cell-based. Summed up: as §1
For data set [13], the target named is Glutamate NMDA receptor; Grin1/Grin2a (Rattus norvegicus, UniProt P35439+Q00959). As to the kind of experiment: Negative allosteric modulation of rat GluN1a/GluN2A receptor expressed in Xenopus laevis oocytes assessed as suppression of 100 uM glutamate and 30 uM glycine glycine induced-current by voltage clamp recording method. Format: cell-based. In short, it runs like this: as §1

Experimental findings from ChEMBL document CHEMBL3739344, “A novel class of negative allosteric modulators of NMDA receptor function” (Bioorg Med Chem Lett, 2015) are described below.

pIC50: −log10 of the molar value. Converted amounts (≈) assume the structure as drawn.

In general, inhibition refers to how much of the control response was suppressed. With `N=C1NC(=O)C(CC(=O)Nc2sc3c(c2C(=O)O)CCCC3)S1` (racemic), the inhibition in data set [1], in [2], in [3] and in data set [4] was less than 25% in each case.

A word on the pIC50: it is −log10 of the IC50, conventionally taken in molar units. As usually defined, the kinetic solubility is the concentration staying in solution when a stock, usually in DMSO, is diluted into the medium. In the case of `CCOC(=O)c1c(NC(=O)CC2SC(=N)NC2=O)sc2c1CCC(CC)C2` (racemic), the inhibition in data set [5] is 58%; in [6], 80%; in data set [10], 59%; in data set [12] it was 73%. Also, the pIC50 in [7] was 5.66; in [9] it was 5.82; in data set [11] it was 6.05; in [13] it was 5.47. For the same compound, in [8], the solubility (kinetic) came to 73 µM (≈ 29.9 µg/mL).

For the compound `COC(=O)c1ccsc1NC(=O)CC1SC(=N)NC1=O` (racemic), the inhibition was 100% in data set [6], less than 25% in data set [1], 99% in data set [12] and less than 25% in data set [3]. Besides, the figures for the pIC50 in [9] and in [11] were 4.36 and 4.39, respectively.

Take `CCOC(=O)c1c(NC(=O)CC2SC(=N)NC2=O)sc2c1CCC(C)(C)C2` (racemic): the inhibition was 72% in data set [5], 89% in [6], 44% in data set [10] and 90% in data set [12]. Also, the negative-log IC50 (pIC50) is 5.04 in data set [7], 5.06 in [9], 5.03 in data set [11] and 4.79 in data set [13]. The same compound returned a kinetic solubility in data set [8] of 37 µM (≈ 15.2 µg/mL).

Turning to `COC(=O)c1c(NC(=O)CC2SC(=N)NC2=O)sc(C)c1C` (racemic), the inhibition was 88% in [5], 88% in data set [6], 63% in data set [10] and 94% in data set [12]. Besides, the negative logarithm of the IC50 (pIC50) in data set [7] was 4.55; in [9], 4.98; in data set [11], 5.01; in [13], 4.65.

On to `CCOC(=O)c1c(NC(=O)CC2SC(=N)NC2=O)sc(C)c1C` (racemic), for which the inhibition was 80% in data set [5], 77% in [6], 81% in [12] and less than 25% in [3]. The negative-log IC50 (pIC50) in [9] was 4.89; in data set [11] it was 5.09; in data set [13] it was 4.52.

For `CCOC(=O)c1c(NC(=O)CC2SC(=O)NC2=O)sc2c1CCC2` (racemic), the inhibition in [1], in data set [2], in data set [3] and in data set [4] was less than 25% throughout.

For the compound `CCc1cc(C(=O)OC)c(NC(=O)CC2SC(N)=NC2=O)s1` (racemic), the inhibition in [5] was determined as 98%; in data set [6] it was 97%; in data set [10], 97%; in data set [12], 98%. Further, the pIC50 in [7] is 5.03; in data set [9], 5.59; in data set [11], 5.60; in data set [13], 5.32.

As to `CCOC(=O)c1c(NC(=O)CC2SC(=N)NC2=O)sc2c1CCCC2` (racemic), the inhibition in data set [5] stood at 61%; in data set [6], 53%; in data set [10], 35%; in data set [12], 41%. For the same compound, the pIC50 is 5.38 in data set [7], 6.22 in data set [9], 5.92 in data set [11] and 5.64 in data set [13]. In data set [8], this compound displayed a solubility (kinetic) of 54 µM (≈ 20.6 µg/mL).

`CCOC(=O)c1c(NC(=O)CC2SC(=N)NC2=O)sc2c1CCC(F)(F)C2` (racemic): the inhibition was determined as 84% in data set [5], 75% in data set [6], 74% in [10] and 65% in data set [12]. The pIC50 is 5.10 in data set [7], 5.82 in [9], 5.85 in data set [11] and 5.28 in data set [13]. Besides, the kinetic solubility in data set [8] came to 35 µM (≈ 14.6 µg/mL).

Take `COC(=O)c1c(NC(=O)CC2SC(N)=NC2=O)sc2c1CCC(C(C)(C)C)C2` (racemic): the inhibition in [1], in data set [2], in [3] and in data set [4] was less than 25% each time.

For the compound `COC(=O)c1c(NC(=O)CC2SC(N)=NC2=O)sc2c1CCCC2` (racemic), the inhibition in data set [5] was 81%; in data set [6], 88%; in data set [10], 86%; in [12], 86%. For the same compound, the negative logarithm of the IC50 (pIC50) is 5.38 in [7], 5.96 in data set [9], 6.00 in data set [11] and 5.47 in [13]. For the same compound, the kinetic solubility in [8] is 57 µM (≈ 20.9 µg/mL).

As to `N#Cc1c(NC(=O)CC2SC(=N)NC2=O)sc2c1CCCC2` (racemic), the inhibition in data set [6] is 59%; in [12], 63%. The same compound yielded a kinetic solubility in data set [8] of 36 µM (≈ 12 µg/mL). The figures for the pIC50 in [9] and in [11] were 5.37 and 5.54, respectively.

Turning to `CCOC(=O)c1c(NC(=O)CC2SC(=N)NC2=O)sc2c1CCOC2` (racemic), the inhibition is 74% in [5], 59% in data set [6], 69% in data set [10] and 41% in data set [12]. In addition, the negative-log IC50 (pIC50) in data set [7] is 5.25; in data set [9], 5.68; in data set [11], 5.54; in data set [13], 5.52.

For `CCOC(=O)c1c(NC(=O)CC2SC(=O)NC2=O)sc2c1CCCC2` (racemic), the inhibition in data set [1], in data set [2], in data set [3] and in data set [4] was less than 25% throughout.

Take `CCOC(=O)c1c(NC(=O)CC2S/C(=N\C)N(C)C2=O)sc2c1CCCC2` (racemic): the inhibition in [1], in [2], in [3] and in [4] was less than 25% throughout.

Regarding `CCOC(=O)c1c(NC(=O)CC2NC(=O)NC2=O)sc2c1CCCC2` (racemic), the inhibition in [1], in [2], in [3] and in data set [4] was less than 25% each time.

For `CCc1c(C)sc(NC(=O)CC2SC(=N)NC2=O)c1C(=O)OC` (racemic), the inhibition in data set [5] is 79%; in [6] it was 85%; in data set [10], 77%; in data set [12], 82%. For the same compound, the negative-log IC50 (pIC50) in [7] is 4.36; in data set [9], 5.04; in data set [11], 5.17; in [13] it was 4.57.

On to `CCOC(=O)c1cc(C)sc1NC(=O)CC1SC(=N)NC1=O` (racemic), for which the inhibition in data set [5] stood at 93%; in data set [6], 98%; in data set [10], 91%; in data set [12] it was 99%. The pIC50 in [7] is 4.35; in data set [9], 4.91; in data set [11] it was 4.95; in data set [13], 4.37.

Regarding `CCOC(=O)c1cc(CC)sc1NC(=O)CC1SC(=N)NC1=O` (racemic), the inhibition in data set [5] amounted to 96%; in data set [6] it was 97%; in data set [10], 96%; in [12] it was 94%. The pIC50 in data set [7] was 5.01; in [9] it was 5.59; in data set [11], 5.43; in [13], 5.21.

Turning to `COC(=O)c1c(NC(=O)CC2SC(N)=NC2=O)sc2c1CCC(C)C2` (racemic), the inhibition in data set [5] turned out to be 80%; in data set [6], 95%; in [10], 74%; in [12], 94%. Further, the negative logarithm of the IC50 (pIC50) in [7] is 6.22; in [9], 6.52; in data set [11] it was 6.52; in data set [13], 6.15. Moreover, in data set [8], the solubility (kinetic) was determined as 20 µM (≈ 7.63 µg/mL).
